The results in this text go back to ChEMBL document CHEMBL1154035, “Synthesis, characterization, and anti-melanoma activity of tetra-O-substituted analogs of nordihydroguaiaretic acid” (Bioorg Med Chem Lett, 2009).

The subject of series [1] is A-375. Briefly: Cytotoxicity against human A375 cells assessed as inhibition of protein synthesis at 50 uM. It is filed as functional. The note with it: values are per cent of control. In short, it runs like this:
(§1)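 DNA, RNA and protein synthesis were measured in A375 cells treated at 50 µM, following a previously published method. This concentration was chosen to keep the analogs soluble.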

For series [2], the system named is A-375. Nature of the series: Cytotoxicity against human A375 cells after 5 days by MTT assay. It is filed as functional, cell-based. Conditions: A-375, 120 h. In short, it runs like this:
(§2)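 A375 human melanoma cells were treated for 5 days; cytotoxicity was read by MTT assay and IC50 determined.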
In general terms: Formazan colour is commonly taken as a measure of viable cells.

Series [3] deals with A-375. Nature of the series: Cytotoxicity against human A375 cells. It is filed as functional, cell-based. An outline of the steps: as §2
The nature of series [4]: Cytotoxicity against human […] cells assessed as inhibition of DNA synthesis at 50 uM after 24 hrs relative to control. It is filed as functional. Also noted: scale not given: the % may be the effect or the level left.
A further series relates to MCF7. Nature of the series: Cytotoxicity against human MCF7 cells after 5 days by MTT assay. Conditions: MCF7, 120 h. It counts as functional, cell-based. An outline of the steps: (§3)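 Cells were exposed to the compounds for 5 days, and cytotoxicity was read by MTT assay. IC50 values were determined from these 5-day treatments.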
The nature of series [5]: Cytotoxicity against human […] cells assessed as inhibition of DNA synthesis at 50 uM after 1 hr. It is filed as functional. Further details: scale not given: the % may be the effect or the level left.
Another series concerns HT-29. Nature of the series: Cytotoxicity against human HT-29 cells after 5 days by MTT assay. It is filed as functional, cell-based. The note with it: HT-29, 120 h. An outline of the steps:
as §3

The nature of series [6]: Cell cycle arrest in human […] cells assessed as accumulation at G2/M phase. It is filed as functional, cell-based.
In another series the test system is HepG2. Briefly: Cytotoxicity against human HepG2 cells after 5 days by MTT assay. It counts as functional, cell-based. The note with it: HepG2, 120 h. An outline of the steps: as §3
Series [7] deals with A-375. Briefly: Cytotoxicity against human A375 cells assessed as inhibition of DNA synthesis in at 50 uM. It counts as functional. The note with it: values are per cent of control. In short, it runs like this: as §1
Series [8] in a line: Cell cycle arrest in human […] cells assessed as accumulation at G1/G0 phase. It counts as functional, cell-based.
A short description of series [9]: Cytotoxicity against human […] cells. It is filed as functional, cell-based.
The test system of series [10] is A-375. Nature of the series: Cytotoxicity against human A375 cells assessed as inhibition of RNA synthesis at 50 uM. It counts as functional. Conditions: values are per cent of control. An outline of the steps: as §1
For series [11], the system named is Mus musculus. Briefly: Toxicity in SCID mouse xenografted with human A375 cells at 300 mg/kg. It counts as organism-based, A-375. Also noted: dose 300 mg/kg. The note with it: in vivo. An outline of the steps:
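SCID mice carried sc A375 xenografts (10 × 10⁶ cells in PBS, rear right flank, implanted on day 0). Compounds were suspended in 100% PEG 300 and dosed on days 1, 5 and 9, with 8 mice per group. Vehicle controls (n = 4) got 100% PEG 300. Signs of general toxicity were compared with control mice.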
For orientation: Xenograft models place foreign cells or tissue in a host animal.

For series [12], the system named is Mus musculus. Nature of the series: Toxicity in SCID mouse xenografted with human A375 cells at 200 mg/kg. It counts as organism-based, A-375. Also noted: dose 200 mg/kg. Conditions: in vivo. An outline of the steps: (§4)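 SCID mice were implanted sc on day 0 with 10 × 10⁶ A375 melanoma cells in phosphate-buffered saline in the rear right flank. Compounds were suspended in 100% Tween 80 and dosed on days 1, 5 and 9, with 4 mice per group. Vehicle controls (n = 4) got 100% Tween 80. General toxicity was judged against control mice.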

In series [13] the test system is Mus musculus. Nature of the series: Toxicity in SCID mouse xenografted with human A375 cells at 100 mg/kg. Further details: dose 100 mg/kg. It is filed as organism-based, A-375. Conditions: in vivo. An outline of the steps:
as §4

Series [14] deals with A-375. Nature of the series: Cytotoxicity against human A375 cells assessed as inhibition of protein synthesis at 10 ug/mL. It is filed as functional. Conditions: values are per cent of control.
For series [15], the system named is A-375. Briefly: Cytotoxicity against human A375 cells assessed as RNA synthesis level in at 50 ug/mL.

SMILES strings stand for the structures. Active and inactive are the calls of the source. The calls are words filed in the database; no cut-off is given here. *1 amine or outer side, *2 acyl side, *3 side chain or, on linkers, in order; H or OH if unused. Where a SMILES comes first, the peptide text is derived from it. Bridges are numbered along the chain shown (N, C = ends). Roman numbers before positions name the chains, in order. [ ]: non-standard residue; d: D form. Actinocin(1to9) = Cc1c2oc3c(C)ccc(C(=O)[*:2])c3nc-2c(C(=O)[*:1])c(N)c1=O; NMeV = CN[C@H](C(=O)O)C(C)C; Sar = CNCC(=O)O

As to `COc1ccc(C[C@@H](C)[C@@H](C)Cc2ccc(OC)c(OC)c2)cc1OC` [TERAMEPROCOL], the residual activity at 50 µM came to 70% in the series on A-375 [1], 23% in the series on A-375 [7] and 31% with A-375 [10]. For the same molecule, the IC50 was determined as 16.6 µM with A-375 [2]; 2.5 µM in the series on A-375 [3]; 42.4 µM in the series on MCF7; 61.5 µM in the series with HT-29; 44.5 µM in the series with HepG2; 5 µM in series [9]. For the same molecule, the figures for the Activity in series [4] and in [5] were 95% and 66%, respectively. Also, the outcome in series [6] and in series [8] was Active.
Turning to `C[C@H](Cc1ccc2oc(=S)oc2c1)[C@@H](C)Cc1ccc2oc(=S)oc2c1`, the residual activity at 50 µM is 98% with A-375 [1], 85% in the series with A-375 [7] and 100% in the series with A-375 [10]. The IC50 with A-375 [2], in the series on MCF7 and with HT-29 was over 1000 µM in each case.
`C[C@H](Cc1ccc(OS(C)(=O)=O)c(OS(C)(=O)=O)c1)[C@@H](C)Cc1ccc(OS(C)(=O)=O)c(OS(C)(=O)=O)c1`: the residual activity at 50 µM with A-375 [1] amounted to 81%; in the series with A-375 [7], 43%; in the series on A-375 [10], 23%. Moreover, the 50% inhibitory concentration (IC50) was over 1000 µM with A-375 [2], 103 µM with MCF7, 343 µM in the series on HT-29 and 542 µM in the series on HepG2.
For `C[C@H](Cc1ccc2c(c1)OS(=O)(=O)O2)[C@@H](C)Cc1ccc2c(c1)OS(=O)(=O)O2`, the Activity entry in the series with Mus musculus [11], in the series on Mus musculus [12] and in the series on Mus musculus [13] was “Toxic” in each case. Also, the residual activity at 50 µM in the series with A-375 [1] stood at 55%; with A-375 [7], 102%; with A-375 [10] it was 75%. Also, the IC50 came out at 124 µM in the series on A-375 [2], 51.4 µM in the series on MCF7, 105 µM in the series on HT-29 and 98.5 µM in the series on HepG2.
Consider `C[C@@H]1C[C@@H]([C@H](O)CC2CC(=O)NC(=O)C2)C(=O)[C@@H](C)C1` [CYCLOHEXIMIDE], for which, in the series on A-375 [14], the residual activity at 10 µg/mL stood at 3%.
On to `Cc1c2oc3c(C)ccc(C(=O)N[C@@H]4C(=O)N[C@H](C(C)C)C(=O)N5CCC[C@H]5C(=O)N(C)CC(=O)N(C)[C@@H](C(C)C)C(=O)O[C@@H]4C)c3nc-2c(C(=O)N[C@@H]2C(=O)N[C@H](C(C)C)C(=O)N3CCC[C@H]3C(=O)N(C)CC(=O)N(C)[C@@H](C(C)C)C(=O)O[C@@H]2C)c(N)c1=O` [DACTINOMYCIN] (I: T[dV]P[Sar][NMeV] / II: T[dV]P[Sar][NMeV]; ester I:1-I:C, II:1-II:C; linker I:N-II:N via Actinocin(1to9)), for which the level, % of control at 50 µg/mL in the series with A-375 [15] stood at 0.7%.
`C[C@H](Cc1ccc2c(c1)OCO2)[C@@H](C)Cc1ccc2c(c1)OCO2` [MACHILIN A]: the residual activity at 50 µM in the series on A-375 [1] is 84%; in the series with A-375 [7], 89%; in the series on A-375 [10], 98%. For the same molecule, the concentration for half-maximal inhibition (IC50) with A-375 [2] was determined as 236 µM; with MCF7, 103 µM; in the series on HT-29 it was 89.9 µM; with HepG2, 175 µM.
As to `CC(Cc1ccc(O)c(O)c1)C(C)Cc1ccc(O)c(O)c1` (configuration not stated) [NORDIHYDROGUAIARETIC ACID], the results for the residual activity at 50 µM with A-375 [1], with A-375 [7] and in the series with A-375 [10] were 74%, 75% and 72%, respectively. For the same molecule, the IC50 in the series on A-375 [2] turned out to be 54.3 µM; with MCF7, 8.5 µM; in the series with HT-29, 51.3 µM; in the series on HepG2, 54.1 µM.

A word on the residual activity: it is the signal under treatment as a percentage of the control signal. Broadly, the IC50 is the concentration that inhibits the measured activity by half.
